# pIC50: −log10 of the molar value. Activity calls are given as the source filed them. The rule behind the calls is not given here.
# What was measured:
# [1] = Inhibition of bovine brain tubulin polymerization preincubated for 15 mins followed by GTP addition and measured for 20 mins by spectrophotometric method; design: species or system Bos taurus
# Method in brief: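 Final mixture: 10 μM (1 mg/mL) bovine brain tubulin, 0.8 M monosodium glutamate pH 6.6, 4% DMSO, 0.4 mM GTP, varied compound concentrations. All components except GTP preincubated 15 min at 30 °C, chilled to 0 °C, GTP added, then jumped to 30 °C.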
# NCI-H460 = test: Growth inhibition of human NCI-H460 cells after 48 hrs by SRB assay; assay type: functional; conditions: NCI-H460, 48 h
# Method in brief: (§1)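 Cells plated at 7000–8000 per well in DMEM with 5% FBS/1% gentamicin, grown 24 h at 37 °C, 5% CO2. Compounds from 10 mg/mL DMSO stock added as serial dilutions; doxorubicin and paclitaxel as positive controls.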
# DU-145 = test: Growth inhibition of human DU145 cells after 48 hrs by SRB assay; assay type: functional; conditions: DU-145, 48 h; method in brief: as §1
# SK-OV-3 = test: Growth inhibition of human SKOV3 cells after 48 hrs by SRB assay; assay type: functional; conditions: SK-OV-3, 48 h; method in brief: as §1
# MDA-MB-231 [2] = test: Vascular disrupting activity in luciferase expressing human MDA-MB-231 cells xenografted in BALB/c SCID mouse at 200 mg/kg, ip at 4 hrs by bioluminescence imaging method relative to control; assay type: functional
# Method in brief: (§2)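 Orthotopic tumors from 1 × 10^6 MDA-MB-231-luc cells in PBS/50% Matrigel injected into left upper mammary fat pad of BALB/c SCID mice. Dynamic BLI over 30 min after luciferin injection at baseline, then 4 and 24 h after IP dosing in saline (200 mg/kg in the mouse shown), with fresh luciferin each time; signal reduction expressed versus baseline.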
# MDA-MB-231 [3] = test: Vascular disrupting activity in luciferase expressing human MDA-MB-231 cells xenografted in BALB/c SCID mouse at 200 mg/kg, ip at 24 hrs by bioluminescence imaging method relative to control; assay type: functional; method in brief: as §2
# Bos taurus [4] = organism: Bos taurus; test: Inhibition of [3H]colchicine binding to calf brain tubulin at 1 uM incubated for 10 mins by scintillation counting method relative to control
# Method in brief: (§3)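 Tubulin at 1.0 μM with 5.0 μM [3H]colchicine, 5% (v/v) DMSO and test compound at 1.0 or 5.0 μM. Binding-stabilizing buffer: 1.0 M monosodium glutamate (pH 6.6), 0.5 mg mL–1 BSA, 0.1 M glucose-1-phosphate, 1.0 mM MgCl2, 1.0 mM GTP. Incubated 10 min at 37 °C, stopped with ice-cold water, trapped on DEAE-cellulose filters and scintillation-counted. Counts corrected for filter binding without tubulin; percent inhibition versus no-inhibitor samples.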
# Bos taurus [5] = organism: Bos taurus; test: Inhibition of [3H]colchicine binding to calf brain tubulin at 5 uM incubated for 10 mins by scintillation counting method relative to control; method in brief: as §3
# A549 = test: Vascular disrupting activity in human A549 cells xenografted in T-cell deficient athymic homozygous nude rat assessed as reduction of blood flow at 15 mg/kg, ip after 2 hrs by color doppler ultrasound imaging method; assay type: functional, organism-based
# Method in brief: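 Nude rat bearing subcutaneous leg A549 tumor (3 × 10^6 cells in serum-free medium with 50% Matrigel; tumor about 0.5 cm3). Under isoflurane, color-Doppler ultrasound performed before and 2 h after 15 mg/kg IP in 500 μl saline; tumor blood perfusion compared with baseline.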
pIC50 [1],GI50 (NCI-H460),GI50 (DU-145),GI50 (SK-OV-3),inhibition (Bos taurus [4]),inhibition (Bos taurus [5]),Structure (SMILES),Activity (MDA-MB-231 [2]),Activity (MDA-MB-231 [3]),Activity (A549)
< 4.70,52.4 nM,12.6 nM,12.9 nM,,,COc1cc(C(=O)C2=CCCc3c2ccc(OC)c3OP(=O)([O-])[O-])cc(OC)c1OC.[Na+].[Na+],99%,81%,
5.92,21.6 nM,7.3 nM,6.22 nM,81%,98%,COc1ccc2c(c1O)CCC=C2C(=O)c1cc(OC)c(OC)c(OC)c1,,,
< 4.70,3.73 nM,3.27 nM,1.9 nM,,,COc1cc(C2=CCCc3c2ccc(OC)c3OP(=O)(O)O)cc(OC)c1OC,,,Active

# — ChEMBL document CHEMBL4257558, “Synthesis of dihydronaphthalene analogues inspired by combretastatin A-4 and their biological evaluation as anticancer agents” (Medchemcomm, 2018)
